From ChEMBL document CHEMBL3232911, “Imidazolylchromanones containing non-benzylic oxime ethers: synthesis and molecular modeling study of new azole antifungals selective against Cryptococcus gattii” (2014)

Columns and labels:
Candida albicans = assay: Antifungal activity against Candida albicans assessed as total growth inhibition by micro-broth dilution method; assay type: functional
Procedure, shortened: (§1)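 Broth microdilution following CLSI methods for yeasts and filamentous fungi. Compounds dissolved in DMSO, serially diluted in growth medium, inoculum added, incubation at 35 °C. MIC taken as the lowest concentration giving total inhibition of fungal growth. Testing done in triplicate.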

[1] = tested on: Cryptococcus gattii species complex; assay: Antifungal activity against Cryptococcus gattii assessed as total growth inhibition by micro-broth dilution method; assay type: functional, Cryptococcus bacillisporus; procedure, shortened: as §1
Aspergillus fumigatus = assay: Antifungal activity against Aspergillus fumigatus assessed as total growth inhibition by micro-broth dilution method; assay type: functional; procedure, shortened: as §1
Exophiala dermatitidis = assay: Antifungal activity against Exophiala dermatitidis assessed as total growth inhibition by micro-broth dilution method; assay type: functional; procedure, shortened: as §1

| SMILES | MIC (Candida albicans) [µg/mL] | MIC [1] [µg/mL] | MIC (Aspergillus fumigatus) [µg/mL] | MIC (Exophiala dermatitidis) [µg/mL] |
| --- | --- | --- | --- | --- |
| Fc1cccc(OCCO/N=C2\c3ccccc3OCC2n2ccnc2)c1.O=[N+]([O-])O (racemic) | > 64 | 2 | 64 | 64 |
| Fc1ccc(OCCO/N=C2\c3ccccc3OCC2n2ccnc2)cc1.O=[N+]([O-])O (racemic) | > 64 | 4 | 64 | 128 |
| O/N=C1\c2ccccc2OCC1n1ccnc1 (stereo unspecified) | > 64 | > 64 | > 64 | > 128 |
| Clc1ccc(OCCO/N=C2\c3ccccc3OCC2n2ccnc2)cc1.O=[N+]([O-])O (racemic) | > 64 | 4 | 64 | 64 |
| OC(Cn1cncn1)(Cn1cncn1)c1ccc(F)cc1F [FLUCONAZOLE] | 2 | > 64 | > 64 | > 64 |
| O=[N+]([O-])O.c1ccc(OCCO/N=C2\c3ccccc3OCC2n2ccnc2)cc1 (racemic) | > 64 | 2 | 32 | 128 |
| Clc1cccc(OCCO/N=C2\c3ccccc3OCC2n2ccnc2)c1.O=[N+]([O-])O (racemic) | > 64 | 0.5 | 32 | 64 |
| Clc1ccc(OCCO/N=C2\c3ccccc3OCC2n2ccnc2)c(Cl)c1.O=[N+]([O-])O (racemic) | > 64 | 2 | 64 | 128 |
| CCC(C)n1ncn(-c2ccc(N3CCN(c4ccc(OCC5COC(Cn6cncn6)(c6ccc(Cl)cc6Cl)O5)cc4)CC3)cc2)c1=O (stereo unspecified) [ITRACONAZOLE] | 0.25 | 0.5 | 4 | 0.5 |
